11 compounds from ChEMBL document CHEMBL1131252, “Rational design and combinatorial evaluation of enzyme inhibitor scaffolds: identification of novel inhibitors of matrix metalloproteinases” (J Med Chem, 1998) can be followed below.

For assay [1], the target named is T1, Stromelysin-1 (Homo sapiens, UniProt P08254). Put plainly: Inhibition of Matrix Metalloprotease-3. The method, boiled down:
(§1)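 Stromelysin-1, recombinant human C-terminally truncated form, used at 10 nM final. Conditions: room temperature; Hepes 20 mM, CaCl₂ 5 mM, Brij35 0.02%, cysteine 0.5 mM; inhibitor in degassed methanol (2% final) preincubated 3 min. Reaction started with quenched-fluorescence substrate Mca-PLGL-Dpa-AR-NH₂ (10 μM final), read at ex 330/em 430 nm every minute for 30 min. IC50 came from rate fit v_i = v_0/(1+[I]/IC50).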

For assay [2], the target named is T2, Interstitial collagenase (Homo sapiens, UniProt P03956).
T2 sequence (P03956 whole entry): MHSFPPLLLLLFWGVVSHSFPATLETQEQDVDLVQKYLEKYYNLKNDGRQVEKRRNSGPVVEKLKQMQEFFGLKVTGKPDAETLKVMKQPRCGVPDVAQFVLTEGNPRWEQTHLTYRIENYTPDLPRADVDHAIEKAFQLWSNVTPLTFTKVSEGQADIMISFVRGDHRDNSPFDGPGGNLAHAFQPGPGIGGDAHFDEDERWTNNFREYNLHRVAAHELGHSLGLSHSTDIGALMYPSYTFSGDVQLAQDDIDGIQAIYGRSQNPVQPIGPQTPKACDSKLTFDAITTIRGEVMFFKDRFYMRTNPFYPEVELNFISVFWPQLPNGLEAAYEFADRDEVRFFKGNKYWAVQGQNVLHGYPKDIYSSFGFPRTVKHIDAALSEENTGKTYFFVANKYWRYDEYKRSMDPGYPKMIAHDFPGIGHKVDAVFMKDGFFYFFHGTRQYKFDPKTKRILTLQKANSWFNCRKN
Put plainly: Inhibition of Matrix Metalloprotease-1. The method, boiled down:
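Recombinant C-terminally truncated human collagenase-1 at 10 nM final, in 20 mM Hepes, 5 mM CaCl₂, 0.02% Brij35, 0.5 mM cysteine at room temperature. Inhibitor was added in degassed methanol (2% final), then 3 min later 10 μM Mca-Pro-Leu-Gly-Leu-Dpa-Ala-Arg-NH₂. Fluorescence (ex 330/em 430 nm) was read each minute for 30 min; IC50 was fitted as v_i = v_0/(1+[I]/IC50).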

Assay [3] deals with T3, Matrix metalloproteinase-9 (Homo sapiens, UniProt P14780). Put plainly: Inhibition of Matrix Metalloprotease-9. The method, boiled down:
(§2)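 Gelatinase-B, a recombinant C-terminally truncated form expressed in Pichia pastoris, used at 2 nM final. Buffer was 20 mM Hepes, 5 mM CaCl₂, 0.02% Brij35, 0.5 mM cysteine, at room temperature. Inhibitor in degassed methanol (2% final) was added 3 min before 10 μM Mca-Pro-Leu-Gly-Leu-Dpa-Ala-Arg-NH₂. Fluorescence at 330/430 nm was logged per minute for 30 min; IC50 was fitted to v_i = v_0/(1+[I]/IC50).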

The target in another assay is T4, Matrilysin (Homo sapiens, UniProt P09237).
T4 sequence (P09237 whole entry): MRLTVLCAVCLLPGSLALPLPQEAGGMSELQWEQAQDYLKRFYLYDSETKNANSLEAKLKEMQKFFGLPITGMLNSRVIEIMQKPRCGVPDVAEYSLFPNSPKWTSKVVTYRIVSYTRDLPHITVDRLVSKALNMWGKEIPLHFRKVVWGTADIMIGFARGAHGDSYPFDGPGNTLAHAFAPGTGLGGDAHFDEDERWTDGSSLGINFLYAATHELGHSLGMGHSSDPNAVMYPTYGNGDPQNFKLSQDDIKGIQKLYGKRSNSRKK
Put plainly: Inhibition of matrilysin (Matrix metalloprotease-7). The method, boiled down: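 Matrilysin (recombinant C-terminally truncated human) at 0.5 nM final, room temperature, in buffer of 20 mM Hepes, 5 mM CaCl₂, 0.02% Brij35, 0.5 mM cysteine. Inhibitor was added from degassed methanol (2% final) with 3 min preincubation, then 10 μM quenched-fluorescence Mca-PLGL-Dpa-AR-NH₂ substrate. Fluorescence (ex 330/em 430 nm) was read once a minute for 30 min; IC50 came from v_i = v_0/(1+[I]/IC50).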

In assay [4] the target is T2, Interstitial collagenase. Put plainly: Inhibition of collagenase-1 (Matrix metalloprotease-1).
The target in assay [5] is T3, Matrix metalloproteinase-9. Put plainly: Inhibition of gelatinase-B (Matrix metalloprotease-9). Also on record: species or system Komagataella pastoris. The method, boiled down: as §2
Assay [6] has as its target T1, Stromelysin-1. Put plainly: Inhibition of stromelysin-1. An outline of the steps:
as §1

The target in assay [7] is T1, Stromelysin-1. Put plainly: Inhibition of stromelysin (Matrix metalloprotease-3). An outline of the steps:
as §1

In general, IC50 refers to the midpoint of a concentration-inhibition curve. Higher therefore signals weaker potency in that assay.

T1 sequence (P08254 whole entry, the tested form may be a part): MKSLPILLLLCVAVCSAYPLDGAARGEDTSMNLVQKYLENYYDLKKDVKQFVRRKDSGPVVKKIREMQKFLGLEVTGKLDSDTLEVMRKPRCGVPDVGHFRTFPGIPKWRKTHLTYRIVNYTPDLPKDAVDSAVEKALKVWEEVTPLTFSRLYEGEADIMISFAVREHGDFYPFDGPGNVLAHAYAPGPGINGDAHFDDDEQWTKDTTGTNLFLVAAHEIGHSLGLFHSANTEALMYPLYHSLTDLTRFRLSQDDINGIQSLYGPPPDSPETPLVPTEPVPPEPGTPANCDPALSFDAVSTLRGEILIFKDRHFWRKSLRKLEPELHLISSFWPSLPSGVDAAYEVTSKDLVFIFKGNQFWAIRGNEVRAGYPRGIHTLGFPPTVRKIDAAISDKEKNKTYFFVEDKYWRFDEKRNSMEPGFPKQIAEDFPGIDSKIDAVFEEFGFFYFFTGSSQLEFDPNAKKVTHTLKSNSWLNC
T3 sequence (P14780 whole entry, the tested form may be a part): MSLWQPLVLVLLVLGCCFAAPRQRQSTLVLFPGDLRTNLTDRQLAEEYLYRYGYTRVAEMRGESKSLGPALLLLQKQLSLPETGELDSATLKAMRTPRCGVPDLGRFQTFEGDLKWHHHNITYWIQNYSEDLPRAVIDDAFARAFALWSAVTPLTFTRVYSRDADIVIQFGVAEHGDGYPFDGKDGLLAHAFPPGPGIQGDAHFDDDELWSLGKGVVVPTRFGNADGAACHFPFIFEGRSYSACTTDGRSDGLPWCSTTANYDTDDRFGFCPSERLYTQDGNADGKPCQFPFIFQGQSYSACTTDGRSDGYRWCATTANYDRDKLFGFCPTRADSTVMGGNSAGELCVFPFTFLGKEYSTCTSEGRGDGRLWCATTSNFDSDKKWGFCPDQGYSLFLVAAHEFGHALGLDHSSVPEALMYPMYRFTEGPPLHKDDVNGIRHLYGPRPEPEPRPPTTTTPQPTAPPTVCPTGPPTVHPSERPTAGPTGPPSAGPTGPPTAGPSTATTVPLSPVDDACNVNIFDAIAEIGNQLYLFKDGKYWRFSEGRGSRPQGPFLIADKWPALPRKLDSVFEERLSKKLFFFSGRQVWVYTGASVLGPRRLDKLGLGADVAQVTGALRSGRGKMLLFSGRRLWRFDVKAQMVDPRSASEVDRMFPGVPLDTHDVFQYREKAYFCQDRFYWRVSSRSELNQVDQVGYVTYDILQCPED

Take `COc1ccc(CN2C(=O)[C@H](CS)NC(=O)[C@@H]2CC2CCCCC2)cc1`: the IC50 was found to be 3800 nM on Stromelysin-1 [1], 30 nM on Interstitial collagenase [2] and 79 nM in assay [3].

Regarding `COc1ccc(CN2C(=O)[C@H](CS)NC(=O)[C@@H]2Cc2ccccc2)cc1`, the IC50 at Stromelysin-1 [1] came to 4040 nM; against Interstitial collagenase [2] it was 64 nM; in assay [3], 2360 nM.

On to `O=C1N[C@H](CS)C(=O)N(CC2CCCCC2)[C@@H]1CC1CCCCC1`, for which the IC50 against Matrilysin was above 40000 nM; against Interstitial collagenase [4], 14000 nM; in assay [5] it was above 40000 nM; against Stromelysin-1 [6], above 40000 nM.

With `O=C1N[C@@H](CS)C(=O)N(Cc2ccc3ccccc3n2)[C@H]1CC1CCCCC1`, the results for the IC50 (against Stromelysin-1 [1]; on Interstitial collagenase [2]; in assay [3]) were 2400 nM, 35 nM and 87 nM, respectively.

`O=C1N[C@H](CS)C(=O)N(CC2CCCCC2)[C@H]1CC1CCCCC1`: the 50% inhibitory concentration (IC50) on Matrilysin is above 40000 nM; against Interstitial collagenase [4], 2600 nM; against Stromelysin-1 [7], above 40000 nM; in assay [5] it was 7000 nM.

As for `O=C1N[C@@H](CS)C(=O)N(CC2CCCCC2)[C@@H]1CC1CCCCC1`, the half-inhibitory concentration (IC50) was 4800 nM against Matrilysin, 12000 nM in assay [5] and above 40000 nM on Stromelysin-1 [6].

Take `CCCC[C@H]1C(=O)N[C@@H](CS)C(=O)N1CC1CCCCC1`: the values for the IC50 (on Stromelysin-1 [1]; against Interstitial collagenase [2]; in assay [3]) were 3400 nM, 220 nM and 370 nM, respectively.

Consider `O=C1N[C@@H](CS)C(=O)N(CC2CCCCC2)[C@H]1CC1CCCCC1`, for which the IC50 against Matrilysin came out at 590 nM; at Interstitial collagenase [4], 47 nM; on Stromelysin-1 [1], 2910 nM; against Interstitial collagenase [2] it was 47 nM; on Stromelysin-1 [7], 2300 nM; in assay [5] it was 113 nM. This compound came in with an IC50 in assay [3] of 121 nM.

For `CCCCN1C(=O)[C@H](CS)NC(=O)[C@@H]1Cc1ccccc1`, the half-maximal inhibitory concentration (IC50) at Stromelysin-1 [1] was 19000 nM; on Interstitial collagenase [2] it was 319 nM; in assay [3], 2360 nM.

`CCCCCCN1C(=O)[C@H](Cc2cccnc2)NC(=O)[C@H]1CS` displayed a half-maximal inhibitory concentration (IC50) on Interstitial collagenase [4] of 2000 nM.

`CCCCCCCCN1C(=O)[C@H](Cc2cccnc2)NC(=O)[C@H]1CS` showed an IC50 against Interstitial collagenase [4] of 10000 nM.
